Key:
[1] = target: T1, Calcitonin gene-related peptide type 1 receptor (Homo sapiens, UniProt O60894+Q16602); assay: Displacement of [125I]CGRP from CGRP receptor in human SK-N-MC cells; format: cell-based
Summary of the method: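 Radioligand competition binding in human neuroblastoma SK-N-MC cells, which endogenously express CGRP receptor of identical sequence to the cloned human receptor. IC50 determined from compound competition for the radioligand.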

[2] = target: T1, Calcitonin gene-related peptide type 1 receptor; assay: Antagonist activity at CGRP receptor in human SK-N-MC cells assessed as inhibition of CGRP-stimulated formation of cyclic AMP; format: functional, cell-based
[3] = target: Cytochrome P450 3A4 (Homo sapiens, UniProt P08684); assay: Inhibition of CYP3A4; format: ADME
[4] = target: cytochrome P450 (isoform not stated) (Homo sapiens, UniProt P04798+P05177+P05181+P08684+P10632+P10635+P11509+P11712+P13584+P20813+P20815+P20853+P24462+P24903+P33260+P33261+P51589+P78329+P98187+Q02928+Q08477+Q16678+Q16696+Q5TCH4+Q6VVX0+Q7Z449+Q8TAV3+Q96SQ9+Q9HB55); assay: Inhibition of cytochrome P450; format: ADME
[5] = Inhibition of CGRP-induced dilation in potassium chloride pre-contracted ex vivo migraine model of human intracranial artery rings
[6] = Metabolic stability of the compound in rat liver microsomes assessed as compound remaining at 3 uM after 10 mins; format: ADME, Microsome; conditions: read-out: Stability
[7] = target: T2, Cytochrome P450 1A2 (Homo sapiens, UniProt P05177); assay: Inhibition of recombinant CYP1A2; format: ADME
T2 sequence (P05177 whole entry): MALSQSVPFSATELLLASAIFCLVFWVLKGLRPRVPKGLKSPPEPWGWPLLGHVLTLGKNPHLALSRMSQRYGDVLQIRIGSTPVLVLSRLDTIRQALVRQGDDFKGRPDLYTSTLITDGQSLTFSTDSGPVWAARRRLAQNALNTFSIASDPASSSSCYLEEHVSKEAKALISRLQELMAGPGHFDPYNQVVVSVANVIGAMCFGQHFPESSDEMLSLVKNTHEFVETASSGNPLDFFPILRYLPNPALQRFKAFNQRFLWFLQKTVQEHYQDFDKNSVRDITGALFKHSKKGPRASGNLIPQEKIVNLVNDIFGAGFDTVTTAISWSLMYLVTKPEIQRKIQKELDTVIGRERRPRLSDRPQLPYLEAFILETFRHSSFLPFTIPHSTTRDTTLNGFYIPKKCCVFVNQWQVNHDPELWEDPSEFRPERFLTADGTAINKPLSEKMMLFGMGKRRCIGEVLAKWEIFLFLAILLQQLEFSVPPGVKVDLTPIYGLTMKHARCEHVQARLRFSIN

[8] = target: Cytochrome P450 2C19 (Homo sapiens, UniProt P33261); assay: Inhibition of recombinant CYP2C19; format: ADME
[9] = Metabolic stability of the compound in human liver microsomes assessed as compound remaining at 3 uM after 10 mins; format: ADME, Microsome; conditions: read-out: Stability
[10] = target: Cytochrome P450 2C9 (Homo sapiens, UniProt P11712); assay: Inhibition of recombinant CYP2C9; format: ADME
Chain of Cytochrome P450 2C9 (P11712 whole entry): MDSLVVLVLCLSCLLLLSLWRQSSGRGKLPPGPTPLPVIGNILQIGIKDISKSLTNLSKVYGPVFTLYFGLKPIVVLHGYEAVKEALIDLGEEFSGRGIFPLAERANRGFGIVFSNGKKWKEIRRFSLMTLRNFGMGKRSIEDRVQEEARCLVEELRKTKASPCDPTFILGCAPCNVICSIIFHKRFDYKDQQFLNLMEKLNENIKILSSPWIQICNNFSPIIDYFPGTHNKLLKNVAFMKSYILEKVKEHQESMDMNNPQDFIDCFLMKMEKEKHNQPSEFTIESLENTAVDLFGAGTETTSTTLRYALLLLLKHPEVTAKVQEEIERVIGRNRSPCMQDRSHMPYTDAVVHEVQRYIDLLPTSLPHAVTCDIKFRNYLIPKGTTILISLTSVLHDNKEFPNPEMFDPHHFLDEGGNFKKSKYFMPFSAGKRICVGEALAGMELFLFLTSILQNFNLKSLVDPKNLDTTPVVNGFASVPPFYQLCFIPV

Chain of Cytochrome P450 3A4 (P08684 whole entry, canonical isoform): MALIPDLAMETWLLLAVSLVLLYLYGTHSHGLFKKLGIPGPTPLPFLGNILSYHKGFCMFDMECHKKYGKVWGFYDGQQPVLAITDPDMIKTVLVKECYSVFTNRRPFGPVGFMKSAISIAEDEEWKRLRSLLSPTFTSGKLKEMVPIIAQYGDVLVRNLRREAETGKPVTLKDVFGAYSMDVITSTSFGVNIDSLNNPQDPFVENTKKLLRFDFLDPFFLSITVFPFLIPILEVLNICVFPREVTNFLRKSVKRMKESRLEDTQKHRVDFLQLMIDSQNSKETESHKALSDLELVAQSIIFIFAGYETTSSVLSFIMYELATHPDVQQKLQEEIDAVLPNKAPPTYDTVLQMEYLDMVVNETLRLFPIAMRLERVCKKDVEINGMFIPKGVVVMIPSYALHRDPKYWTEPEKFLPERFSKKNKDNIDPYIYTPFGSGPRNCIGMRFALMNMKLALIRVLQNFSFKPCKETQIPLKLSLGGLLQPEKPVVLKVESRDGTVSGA
T1 sequence (Q16602 whole entry, one chain of several): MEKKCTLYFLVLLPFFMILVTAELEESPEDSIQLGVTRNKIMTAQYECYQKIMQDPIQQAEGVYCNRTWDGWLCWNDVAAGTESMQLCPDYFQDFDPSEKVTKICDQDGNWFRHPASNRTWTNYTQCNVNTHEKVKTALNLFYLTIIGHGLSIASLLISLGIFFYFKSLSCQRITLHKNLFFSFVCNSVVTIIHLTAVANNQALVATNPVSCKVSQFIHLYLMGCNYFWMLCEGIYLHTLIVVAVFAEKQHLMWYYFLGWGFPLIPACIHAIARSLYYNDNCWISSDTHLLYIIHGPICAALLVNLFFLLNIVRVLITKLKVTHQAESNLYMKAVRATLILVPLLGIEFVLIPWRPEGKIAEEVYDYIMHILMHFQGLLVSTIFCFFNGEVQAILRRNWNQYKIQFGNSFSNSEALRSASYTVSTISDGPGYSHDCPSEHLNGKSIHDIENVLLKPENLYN
Chain of Cytochrome P450 2C19 (P33261 whole entry): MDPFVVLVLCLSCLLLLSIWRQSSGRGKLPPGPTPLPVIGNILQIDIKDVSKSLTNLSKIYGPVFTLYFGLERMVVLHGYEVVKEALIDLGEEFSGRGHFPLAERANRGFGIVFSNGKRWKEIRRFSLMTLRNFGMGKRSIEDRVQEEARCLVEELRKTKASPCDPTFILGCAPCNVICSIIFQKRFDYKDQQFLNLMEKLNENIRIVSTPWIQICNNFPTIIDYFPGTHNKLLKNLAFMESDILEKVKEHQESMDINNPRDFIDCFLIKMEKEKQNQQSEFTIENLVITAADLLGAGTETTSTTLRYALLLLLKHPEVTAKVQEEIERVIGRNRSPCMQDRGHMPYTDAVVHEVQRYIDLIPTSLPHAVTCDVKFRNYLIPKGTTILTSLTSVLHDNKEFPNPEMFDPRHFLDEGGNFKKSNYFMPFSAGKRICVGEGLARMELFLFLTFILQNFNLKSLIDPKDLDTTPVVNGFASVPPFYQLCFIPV

Compound | IC50 [1] [nM] | EC50 [2] [nM] | other results
O=C(N[C@H](Cc1csc2ccccc12)C(=O)N1CCC(N2CCCCC2)CC1)N1CCC(n2c(=O)[nH]c3ccccc32)CC1 | 9 |  | 
O=C(N[C@H](Cc1csc2ccccc12)C(=O)N1CCC(C2CCNCC2)CC1)N1CCC(n2c(=O)[nH]c3ccccc32)CC1 | 4 |  | 
O=C(N[C@H](Cc1csc2ccccc12)C(=O)N1CCC(N2CCCCC2)CC1)N1CCC2(CC1)C(=O)Nc1ccccc12 | 170 |  | 
O=C1CC2(CCN(C(=O)N[C@H](Cc3csc4ccccc34)C(=O)N3CCC(N4CCCCC4)CC3)CC2)c2ccccc2N1 | 23 | 12 | 
O=C1Cc2ccccc2C2(CCN(C(=O)N[C@H](Cc3csc4ccccc34)C(=O)N3CCC(N4CCCCC4)CC3)CC2)N1 | 29 | 15 | 
O=C1NCC2(CCN(C(=O)N[C@H](Cc3csc4ccccc34)C(=O)N3CCC(N4CCCCC4)CC3)CC2)c2ccccc21 | 150 | 130 | 
CN1c2ccccc2C(=O)NC12CCN(C(=O)N[C@H](Cc1csc3ccccc13)C(=O)N1CCC(N3CCCCC3)CC1)CC2 | 860 |  | 
O=C(N[C@H](Cc1csc2ccccc12)C(=O)N1CCC(N2CCCCC2)CC1)N1CCC2(CC1)N=C(c1ccccc1)NC2=O | 20 | 13 | IC50 [3]: < 1000 nM; IC50 [4]: > 40000 nM; EC50 [5]: 63 nM
O=C(N[C@H](Cc1csc2ccccc12)C(=O)N1CCC(N2CCCCC2)CC1)N1CCC2(CC1)C(=O)NCN2c1ccccc1 | 330 |  | 
O=C(N[C@H](Cc1csc2ccccc12)C(=O)N1CCC(N2CCCCC2)CC1)N1CCC2(CC1)N=C(C1CCCCC1)NC2=O | 8500 |  | 
O=C(N[C@H](Cc1csc2ccccc12)C(=O)N1CCC(N2CCCCC2)CC1)N1CCC2(CC1)N=C(c1ccncc1)NC2=O | 1400 |  | 
O=C(N[C@H](Cc1csc2ccccc12)C(=O)N1CCC(N2CCCCC2)CC1)N1CCC2(CC1)N=C(c1cccnc1)NC2=O | 210 |  | 
O=C1Nc2ccccc2C2(CCN(C(=O)N[C@H](Cc3csc4ccccc34)C(=O)N3CCC(N4CCCCC4)CC3)CC2)O1 | 20 | 31 | IC50 [3]: < 1000 nM; IC50 [4]: > 40000 nM; EC50 [5]: 19 nM
O=C1Nc2ccccc2C2(CCN(C(=O)N[C@H](Cc3csc4ccccc34)C(=O)N3CCC(N4CCCCC4)CC3)CC2)N1 | 5 | 3 | remaining at 10 min, 3 µM [6]: 100%; IC50 [7]: > 40000 nM; IC50 [8]: > 40000 nM; IC50 [3]: 100 nM; remaining at 10 min, 3 µM [9]: 82%; IC50 [10]: > 40000 nM; EC50 [5]: 32 nM
O=C(N[C@H](Cc1csc2ccccc12)C(=O)N1CCC(N2CCCCC2)CC1)N1CCC(N2Cc3ccccc3NC2=O)CC1 | 3 |  | 

Source: ChEMBL document CHEMBL2057200, “Design and synthesis of potent antagonists containing rigid spirocyclic privileged structures for the CGRP receptor” (Bioorg Med Chem Lett, 2012)
